Cav3 T inh: human Cav3.2 channel inhibition, primary screen | O95180 | 4% of 100,000 active | B-score at 10 µM | AID 449739 | Cav3.2-expressing cells, Fluo-4 calcium fluorescence FDSS; hits give low values;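 active means single-dose well whose peak fluorescence ratio is a statistical outlier from its plate by either plate-standardised score or position-corrected B-score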
H69AR growth 86K: growth inhibitors of human H69AR lung tumor cells; H69AR lung tumor viability, ATP luminescence, 72 h; hits give low values; viability, % at 10 µM; 6% of 85,000 active;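 active means viability at or below 40%; inactive means viability above 40%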;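 further: multidrug resistant small cell line overexpressing MRP-1 efflux transporter; 100% = mean luminescence of untreated control wells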
HUVEC prolif 384: blocks proliferation of human endothelial cells. AID 648. viability, % at 10 µM (by protocol). 1.1% of 86,000 active. HUVEC proliferation, CellTiter-Glo luminescence, 72 h; hits give low values;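 active means viability at or below 30%; inactive means viability above 30%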;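 further: 100% = median luminescence of DMSO-only cell control wells on each plate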
PTEN del growth: suppresses growth of cells with PTEN deletion; AID 827; HCT116 PTEN-null viability, CellTiter-Glo, 60 h; hits give low values; viability, % at 10 µM; 1.2% of 140,000 active;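 active means viability at or below a set limit, 4 SD under the median of all tested compounds, cut at about 3.7% in these data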;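 further: PTEN knockout HCT116 line with beta catenin targeted HCT116 as companion control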
Lung fibro prol: blocks proliferation of human lung fibroblasts. LL 47 human lung fibroblast viability, ATP luminescence; hits give low values. viability, % at 10 µM. 1.1% of 85,000 active;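 active means viability at or below 50% in the single dose screen; inactive means viability above 50%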;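 further: compound exposure lasted 72 h before the ATP readout; 100% = median luminescence of untreated cell-only wells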
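Material: human LL 47 lung fibroblast cells; quantity: 1,150 cells/well; medium: IMEM plus 15% FBS; doses: 0.1% DMSO in all compound wells; timing: overnight attachment after seeding, then 72 h compound exposure at 37 °C; detection: CellTiter-Glo luminescence; measure: % viability of median cell-only signal; controls: cell-only wells, no compound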
HCT116 bCat-KO: beta-catenin-lacking colon tumor cell growth suppression. viability, % at 10 µM. 1.5% of 140,000 active. HCT116 beta-catenin knockout viability, CellTiter-Glo, 60 h; hits give low values;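 active means viability at or under a set limit, the compound median less 4 SD, cut at about 6% in these data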;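 further: 0% = Hyamine 1622 control at 20 µM and 100% = untreated cell control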
* marks the source's active call; other numbers are inactive results; x = not tested or not shown. Hits are enriched below; roughly 7.1% of the tested compounds scored in any of these assays.

SMILES	Cav3 T inh	H69AR growth 86K	HUVEC prolif 384	PTEN del growth	Lung fibro prol	HCT116 bCat-KO
O=C(CCSc1nc(-c2ccco2)cc(C(F)(F)F)n1)NCCc1ccccc1	-1.8	55	98	101	97	92
CS(=O)(=O)N(CC(=O)NCCSC1CCCCC1)c1cccc(F)c1	x	x	x	103	x	94
COc1ccc(NC(=O)N(Cc2ccc3c(c2)OCO3)C2CC(=O)N(c3ccc(OC)cc3)C2=O)cc1 (centres undefined)	1.2	40*	88	83	97	87
O=C(Nc1ccc2oc(-c3cccnc3)nc2c1)c1cccnc1	0.35	99	88	95	111	98
COc1ccc2c(c1)CCc1c(C(=O)N3CC4(C)CC3CC(C)(C)C4)noc1-2 (centres undefined)	-1.9	35*	86	76	96	71
Cc1cc2c(cc1C)CSC(c1ccc3ccccc3c1O)SC2	-0.46	38*	91	91	98	102
COc1ccc(CC(=O)NC2CC(C)(C)NC(C)(C)C2)cc1	0.082	88	94	95	103	90
O=C(NCc1cccc(Br)c1)C1CC2Cn3c(nc4ccccc43)C2N1c1ccccc1 (centres undefined)	-0.33	x	x	x	x	x
COc1ccc(-n2c(Cc3cccn3C)nnc2SCC(=O)Nc2ccc(F)cc2F)cc1	-8.4*	83	89	72	86	73
O=C(NCc1ccco1)c1cnn2c(C(F)F)cc(-c3ccccc3)nc12	0.3	61	97	86	92	86
COc1ccc(S(=O)(=O)N2CCCCCC2)cc1N(C)S(=O)(=O)c1ccc(Cl)cc1	-2.4	x	x	65	x	62
COc1cc(OC)cc(C(=O)NCCC(=O)NCCc2ccc(OC)c(OC)c2)c1	x	x	x	97	x	100
Cc1ccc(C(=O)O/N=C/c2c(C(F)(F)F)nn(C)c2Sc2ccc(Cl)cc2)cc1	-2.6	69	101	82	86	72
COCCNC(=O)C1CC(c2cccc(OC)c2)=NO1 (centres undefined)	-0.47	92	99	101	97	85
CCCCCN=Cc1c(C)[nH]n(-c2nc3ccccc3s2)c1=O	0.49	6.4*	13*	16	29*	17
CCCCCCCC(O)CC(CC1CCCCC1)C(=O)NN (centres undefined)	x	x	x	96	x	89
CC(C)NC(C(=O)Nc1cc(Cl)cc(Cl)c1)c1ccccc1 (centres undefined)	-4.6*	x	x	63	x	58
CC(=O)Nc1ccc(SCC(=O)N(CCC#N)c2ccc(C)cc2)cc1	1.2	33*	99	96	109	100
Cc1ccc2c(c1)C(=O)c1ccccc1CS2=O (centres undefined)	x	x	x	97	x	99
CCOC(=O)C1=C(C)OC(N)=C(C#N)C1c1cc(OC)c2c(c1)OCO2 (centres undefined)	-0.21	88	82	105	94	94
O=C(CN1CCOCC1)NN=C1CCCCCCCCCCC1	x	x	x	93	x	86
CN(C)CCNC(=O)/C(=C/c1ccc(-c2cccc([N+](=O)[O-])c2)o1)NC(=O)c1ccccc1	x	x	x	29	x	39
Cc1cc(NC(=O)CSc2nc(C(C)C)nc3ccccc23)no1	-1.6	14*	73	28	75	26
Cc1cccc(NS(=O)(=O)c2cnc(Cl)c(Br)c2)n1	x	x	x	87	x	85
CCOP(=O)(c1ccccc1)c1nc(-c2ccccc2Cl)oc1N1CCCCC1 (centres undefined)	-11*	73	85	63	77	68
SMILES	Cav3 T inh	H69AR growth 86K	HUVEC prolif 384	PTEN del growth	Lung fibro prol	HCT116 bCat-KO
CCOC(=O)N1CCN(C(=O)N2CCOCC2)CC1	0.068	84	96	93	100	93
COc1cc(C2C3CN(C)CC=C3C(C#N)=C(N)C2(C#N)C#N)ccc1OC(C)C (centres undefined)	0.25	35*	87	95	84	88
CCn1c(C(=O)N2CCc3ccccc3C2)cc2sccc21	-5.6*	90	101	66	97	72
COc1cccc(C(=O)Nc2cccc(-c3nnc(-c4ccccc4)o3)c2)c1	x	17*	55	x	x	x
O=C(C1CCCO1)N1CCN(C(=S)Nc2ccc(Cl)cc2)CC1 (centres undefined)	x	x	x	90	x	96
O=c1[nH]c(CN2CCc3ccccc3C2)nc2ccccc12	0.14	86	81	110	83	92
CN(C)S(=O)(=O)c1ccc(C(=O)Nc2nc(-c3cc4ccccc4o3)cs2)cc1	x	x	x	55	x	49
COc1cc(NC(=S)N2CCN(c3ccccn3)CC2)cc(OC)c1	x	x	x	87	x	86
CC(=O)C1(C)OC(N)=C(C#N)C(c2ccccc2)C1(C#N)C#N (centres undefined)	1	38*	98	101	94	89
CCOc1ccccc1NC(=O)C1=C(C)NC(=S)NC1c1cccs1 (centres undefined)	x	x	x	83	x	89
O=C(N/N=C/c1cn(-c2ccccc2)nc1-c1cc2ccccc2o1)c1cccnc1	x	x	x	3.5*	x	7
Cc1[nH]n2c(=O)cc(-c3ccc([N+](=O)[O-])cc3)nc2c1-c1ccccc1	-4.4*	15*	8.6*	x	53	x
O=Nc1ccc(NOC(=O)c2ccccc2Br)cc1	x	x	x	96	x	85
N#C/C(=C(/O)COC(=O)CCc1ccc(S(=O)(=O)N2CCOCC2)cc1)c1nc2ccccc2[nH]1	0.57	41	76	4	90	5.7*
Cc1ccc(-c2noc(CCC(=O)N(C)c3ccccc3C)n2)cc1	-5.6*	88	88	75	100	75
C#CCn1c(S(=O)(=O)Cc2ccc(F)cc2)nc(-c2ccccc2)c1-c1ccccc1	-3.8*	x	x	67	x	60
COC(=O)c1ccc2c(c1)N(Cc1nc(-c3cccc(Cl)c3)oc1C)C(=O)C1CCCN21 (centres undefined)	x	68	83	x	85	x
COc1cc2[nH]c(=O)n(CCC(=O)N3CCN(c4cc(Cl)ccc4C)CC3)c(=O)c2cc1OC	x	0.5*	2.0*	1.9*	3.0*	2.1*
CCc1ccccc1NC(=O)c1ccc(-n2c(C)ccc2C)cc1	-1.4	x	x	4	x	3.8*
CCOC(=O)c1c2c(n(C)c1COC)C(=O)C(=O)c1ccc(Br)cc1-2	-0.66	1.5*	2.1*	x	2.2*	x
COc1ccccc1NC(=O)c1csc(-n2nc(C)cc2C(F)(F)F)n1	1.2	x	x	96	x	95
CCCOC(=O)c1ccc(Oc2c(-c3ccc(OCC)cc3O)n[nH]c2C)cc1	-0.2	2.2*	4.5*	97	54	103
O=S(=O)(Nc1ccc(S(=O)(=O)N2CCCCC2)cc1)c1ccc(Br)s1	-5.4*	77	74	90	88	97
O=C(Nc1ccc(N2CCN(C(=O)c3ccco3)CC2)c(Cl)c1)c1cc2ccccc2o1	x	37*	7.9*	3.2*	43*	2.8*
S=C(Nc1ccc(Br)cc1)NC1CCCCC1	x	x	x	53	x	56
COC(=O)c1ccc2c(=O)n(CCC3=CCCCC3)c(SCC(=O)N3CCCC3)nc2c1	x	48	78	x	100	x
